Source: PubChem (The Scripps Research Institute Molecular Screening Center)
HTRA1 inhibitor = HTRA1 serine protease inhibitors, primary screen, biochemical, fluorescence polarization, HTS; 0.5% of 340,000 active; inhibition, % at 5.96 µM; recombinant HTRA1, FP-rhodamine activity-based probe; Q92743; in the data active = inhibition above about 36%
ABHD4 inh = ABHD4 inhibitors, primary screen, biochemical, fluorescence polarization, mouse; (Lyso)-N-acylphosphatidylethanolamine lipase (Mus musculus), Q8VD66; purified mABHD4, FP-Rh probe fluorescence polarization; inhibition, % at 8.92 µM; 0.54% of 370,000 active; AID 720543, 2013;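 active = inhibition exceeding the mean over every tested compound plus 3 SD, cut at about 30% in these data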
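assay system = mABHD4 protein | compound dosing = single nominal dose of 8.92 µM, 0.89% DMSO final | read-out basis = percent inhibition of probe binding, normalized to plate controls | schedule = Enzyme–compound pre-incubation 45 min, then probe 60 min, both 25 °C | detection = fluorescence polarization, excitation 525 nm, emission 598 nm, BODIPY TMR filters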
SIAE primary = human SIAE inhibitors, primary screen, biochemical, fluorescence polarization, FP-Rh probe, 1536-well HTS. inhibition, % at 9.66 µM. 0.69% of 370,000 active. SIAE FP-Rh probe binding. Sialate O-acetylesterase (Homo sapiens), Q9HAT2;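 active = inhibition above a cutoff: mean of compounds within the control limits plus 3 SD of those, cut at about 17% in these data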
Target sequence (Q9HAT2 whole entry, looked up): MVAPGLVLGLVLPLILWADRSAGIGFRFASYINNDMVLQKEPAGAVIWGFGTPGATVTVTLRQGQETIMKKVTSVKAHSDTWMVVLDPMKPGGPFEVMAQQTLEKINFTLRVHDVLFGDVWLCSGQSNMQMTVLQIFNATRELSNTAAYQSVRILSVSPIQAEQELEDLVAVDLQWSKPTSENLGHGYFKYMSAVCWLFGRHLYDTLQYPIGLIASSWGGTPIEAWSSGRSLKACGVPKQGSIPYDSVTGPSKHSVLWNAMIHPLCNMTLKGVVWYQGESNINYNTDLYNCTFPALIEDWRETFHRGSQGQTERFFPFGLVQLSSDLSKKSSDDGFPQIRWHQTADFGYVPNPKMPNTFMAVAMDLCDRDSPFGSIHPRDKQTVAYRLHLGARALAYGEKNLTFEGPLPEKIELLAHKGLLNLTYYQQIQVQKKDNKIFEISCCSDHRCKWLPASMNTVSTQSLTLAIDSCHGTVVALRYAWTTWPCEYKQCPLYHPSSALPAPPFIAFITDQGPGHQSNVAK
RBBP9 inh = human RBBP9 inhibitors, primary screen, biochemical, fluorescence polarization, FP-Rh probe, HTS; Serine hydrolase RBBP9 (Homo sapiens), O75884; recombinant RBBP9; inhibition, % at 7.94 µM; 0.2% of 220,000 active; AID 1515, 2009;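 active = inhibition above the campaign mean of all tested compounds plus 3 SD, cut at about 14% in these data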
Target sequence (O75884 whole entry, looked up): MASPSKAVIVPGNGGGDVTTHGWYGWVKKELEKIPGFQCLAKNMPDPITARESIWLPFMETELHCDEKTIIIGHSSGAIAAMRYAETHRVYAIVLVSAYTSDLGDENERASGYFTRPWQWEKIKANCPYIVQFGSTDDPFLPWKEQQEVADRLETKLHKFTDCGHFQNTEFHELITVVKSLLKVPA
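System: RBBP9 protein / Quantity: 2.5 µM RBBP9 dispensing solution, before mixing / Also added: Serine-hydrolase probe FP-Rh, 375 nM pre-mixing / Dosing: 7.94 µM single dose, 0.794% DMSO / Timing: enzyme-compound preincubation 30 min, then probe labeling 45 min, 25 °C / Signal: FP readout at 525/598 nm / Controls: DMSO-treated enzyme wells and wells lacking RBBP9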
SIAE confirm = human SIAE inhibitors, retest, confirmation, biochemical, fluorescence polarization, FP-Rh probe, triplicate. shares compounds with SIAE primary. SIAE FP-Rh activity-based probe. inhibition, % at 9.66 µM. 13% of 2,300 active. AID 1117263, 2014;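 active = mean inhibition of the replicates above the hit cutoff set in the primary screen, cut at about 17% in these data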;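 also: inhibitors lower polarization as more probe stays unbound to SIAE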
Of the large screens only hits and unclear results are named; the others gave an inactive call (follow-up assays come after a bar, where shown). Rows were chosen to be rich in hits. Some 1.4% of all compounds tested hit in one or more screens of this group.

Cc1ccc(-n2c(CNc3ccc(F)cc3)nnc2SCC(=O)O)cc1	SIAE primary 20 (no result: HTRA1 inhibitor) | SIAE confirm inactive
Cc1ccc(Nc2nc(N/N=C/c3c[nH]c4ccccc34)nc(N3CCOCC3)n2)cc1	SIAE primary 28 | SIAE confirm inactive
CCCCNc1c(-c2ccc(OC)c(SC(C)CC)c2)nc2cnccn12 (configuration not stated)	none (no result: RBBP9 inh)
O=C(NCCO)c1cccc(Nc2nc(-c3ccccc3)c3cc(Cl)ccc3n2)c1	SIAE primary 21 | SIAE confirm inactive
COc1cc(C=Nn2c(-c3ccccc3F)n[nH]c2=S)ccc1OCc1ccccc1	none (no result: HTRA1 inhibitor, RBBP9 inh)
Cc1cnc(C(=O)N(c2ccccc2)C(c2ccccc2)c2nc3ccccc3[nH]2)cn1 (configuration not stated)	none (no result: HTRA1 inhibitor, RBBP9 inh)
COc1cccc(C2=Nc3cccc4cccc(c34)N2)c1	SIAE primary 22 | SIAE confirm inactive
COCc1cc(C)nc(SCC(=O)Nc2ccc3c(c2)OCO3)c1C#N	SIAE primary 17 | SIAE confirm inactive
CN(CC(=O)Nc1ccc(OC(F)(F)F)cc1)C(=O)Cc1cccs1	none (no result: RBBP9 inh)
COc1ccccc1NC(=O)CSc1nnc2ccc(-c3cccnc3)nn12	none
O=C(C1CCC1)N1CCC(O)(c2cccc(F)c2)CC1	none
CCC1CCC(N2CCN(c3ccc([N+](=O)[O-])cc3)CC2)CC1 (configuration not stated)	none (no result: RBBP9 inh)
C#CCNc1cccc2c1S(=O)(=O)N[C@H](C)CO2	none (no result: HTRA1 inhibitor, RBBP9 inh)
COc1ccc(-n2c(=S)[nH]c3cc(C(=O)Nc4cc(OC)c(OC)c(OC)c4)ccc3c2=O)c(OC)c1	SIAE primary 17 | SIAE confirm inactive
CCOc1ccc(NC(=O)NNC(=O)c2ccc3ccccc3c2O)cc1	SIAE primary 21 (no result: RBBP9 inh) | SIAE confirm inactive
COc1ccc(C(=O)Nc2ccc3c(c2)OCCO3)c(OC)c1	none (no result: RBBP9 inh)
Nc1nc(N)nc(-c2cc(O)ccc2O)n1	none (no result: RBBP9 inh)
CCn1c(CO)nc2c1c(=O)[nH]c(=O)n2Cc1ccccc1	SIAE primary 20 (no result: RBBP9 inh) | SIAE confirm inactive
NS(=O)(=O)c1ccc(OCCCN2CCC(C(O)(c3ccccc3)c3ccccc3)CC2)cc1	none (no result: HTRA1 inhibitor, RBBP9 inh)
CC(=O)Nc1cc(-c2ccc(N3CCN(C)CC3)cc2)cn2c(-c3ccc(F)c(Cl)c3)cnc12	SIAE primary 18 (no result: HTRA1 inhibitor, RBBP9 inh) | SIAE confirm inactive
Cc1ccc2c(c1)-c1c(cnn1CC(=O)NCCc1ccccc1F)CO2	none (no result: HTRA1 inhibitor, RBBP9 inh)
Cc1ccccc1NS(=O)(=O)c1ccc(C(=O)N2CCN(S(=O)(=O)c3ccccc3)CC2)cc1	SIAE primary 19 (no result: RBBP9 inh) | SIAE confirm inactive
O=[N+]([O-])c1ccc(-c2nc3ccc([N+](=O)[O-])cc3[nH]2)cc1	SIAE primary 18 | SIAE confirm inactive
O=C1S/C(=C\c2ccc(O)c([N+](=O)[O-])c2)C(=O)N1Cc1cccc([N+](=O)[O-])c1	none (no result: HTRA1 inhibitor)
COc1ccc(NC(=O)NNC(=O)COc2ccc3ccccc3c2)cc1	SIAE primary 18 (no result: RBBP9 inh) | SIAE confirm inactive
COCCCNC(=O)C[C@H]1C[C@@]2(C(=O)OC)C(=C[C@H](COCc3ccccc3)O[C@@H]2C)N(Cc2ccc3c(c2)OCO3)C1=O	SIAE primary 29 (no result: HTRA1 inhibitor, RBBP9 inh) | SIAE confirm inactive
COCC(=O)Nc1c(C(=O)Nc2ccc3c(c2)OCO3)oc2ccccc12	none (no result: RBBP9 inh)
CCCn1ncc([C@@H]2C[C@H]3CN(Cc4cccc(Cl)c4)C(=O)[C@]34CCCN24)c1C	SIAE primary 18 | SIAE confirm inactive
COC(=O)c1ccc(NC(=O)CCS(=O)(=O)c2ccc3c(c2)NC(=O)C(C)S3)cc1 (configuration not stated)	none (no result: RBBP9 inh)
Cn1cnc(S(=O)(=O)Nc2ccccc2C(=O)NCC2CC2)c1	SIAE primary 17 | SIAE confirm inactive
Nc1ccc(NC(=O)c2ccc(C(=O)Nc3ccc(N)cc3)cc2)cc1	none
COc1ccc(-c2ccc(/C=C(\NC(=O)c3ccccc3)C(=O)N3CCOCC3)o2)cc1	SIAE primary 17.1 | SIAE confirm inactive
Cc1ccc(F)c(NC(=S)Nc2cccc3ccccc23)c1	SIAE primary 18 (no result: RBBP9 inh) | SIAE confirm inactive
CCc1nc2ccc(C(=O)NCc3ccc(OC)cc3)cn2c1N(C)CCC(C)C	none (no result: HTRA1 inhibitor, RBBP9 inh)
O=C(NCC(=O)N1CCN(c2ncccn2)CC1)c1ccc(F)cc1	SIAE primary 22 (no result: RBBP9 inh) | SIAE confirm inactive
CC1(NC(=O)Nc2cccc3ccccc23)CCS(=O)(=O)C1 (configuration not stated)	SIAE primary 22 (no result: RBBP9 inh) | SIAE confirm inactive
O=C1c2ccccc2C(Nc2ccc3c(c2)OCO3)N1Cc1ccco1 (configuration not stated)	SIAE primary 18.8 | SIAE confirm inactive
Cc1ccc(N(C(=O)Cn2nnc(-c3ccc(C)o3)n2)C(C(=O)NC2CCCC2)c2ccncc2)cc1 (configuration not stated)	none (no result: RBBP9 inh)
O=C(NNc1ccccc1C(F)(F)F)c1sccc1Br	SIAE primary 25 | SIAE confirm inactive
C[C@H](CO)N1C[C@H](C)[C@@H](CN(C)S(=O)(=O)c2ccccc2C#N)OCc2cn(nn2)CCCC1=O	none (no result: RBBP9 inh)
CC(C)(C)C(=O)OC12CCCN(C1)/C(=C/c1ccc(C#N)cc1)C2 (configuration not stated)	SIAE primary 39 (no result: HTRA1 inhibitor, RBBP9 inh) | SIAE confirm inactive
CC[C@@]1(C(=O)OC)N[C@H](CN(C)S(=O)(=O)c2ccc(-c3ccccc3)cc2)[C@@H]2C(=O)N(Cc3ccccc3)C(=O)[C@@H]21	none (no result: RBBP9 inh)
CCOC(=O)NC1(NC(C)C)Oc2ccccc2O1	none
CC(C)NC(=O)N(C)C[C@H]1OCc2cn(nn2)CCCC(=O)N([C@H](C)CO)C[C@@H]1C	none (no result: HTRA1 inhibitor, RBBP9 inh)
CCCN(CC1CCCO1)C(=O)c1cc(COc2ccc(F)cc2F)on1 (configuration not stated)	none (no result: RBBP9 inh)
CC1(C(=O)O)CCCN1C(=O)c1cccc(OC(F)(F)F)c1 (configuration not stated)	none (no result: HTRA1 inhibitor, RBBP9 inh)
N#Cc1ccc2[nH]c(CO)c(-c3ccccc3)c2c1	none (no result: RBBP9 inh)
O=C(Nc1ccccc1)c1cn2ccccc2n1	SIAE primary 18 | SIAE confirm inactive
COCc1cc(C)nc(SCC(=O)Nc2ccc3c(c2)OCCO3)c1C#N	none (no result: RBBP9 inh)
CC(=O)N1CCN(C2c3cccc4cccc(c34)C2NS(=O)(=O)c2ccccc2)CC1 (configuration not stated)	SIAE primary 24 | SIAE confirm inactive
Cc1cnc(CN(C)C(=O)c2ccc3oc(Cc4ccc(Cl)cc4)nc3c2)[nH]1	SIAE primary 18 (no result: RBBP9 inh) | SIAE confirm inactive
O=C(CCl)Nc1c(C(=O)Nc2ccc3c(c2)OCCO3)oc2ccccc12	SIAE primary 20 (no result: RBBP9 inh) | SIAE confirm inactive
O=C(NCC1CCCO1)c1sc(=S)n2c1[nH]c(=O)c1ccc(C(=O)N3CCCCC3)cc12 (configuration not stated)	none
COc1ccc(/C(C)=N/N=C2/NC(=O)CC(C(=O)O)S2)cc1 (configuration not stated)	SIAE primary 22 | SIAE confirm inactive
CCOC(=O)c1cnn(-c2ccccc2)c1-n1cccc1C(=O)C(=O)N(CC)CC	none
CCOc1ccc(NC(=O)c2cc3ccccc3cc2O)cc1	SIAE primary 18 | SIAE confirm inactive
Cc1ccc2c(c1)=C(c1sc(N(C)c3ccc(O)cc3)nc1O)C(=O)N=2	SIAE primary 17 (no result: RBBP9 inh) | SIAE confirm inactive
Cc1ccc(C(=O)N2CCC(C(=O)NCc3ccco3)CC2)cc1	none (no result: RBBP9 inh)
C(=N\Nc1nc(Nc2ccccc2)nc(N2CCOCC2)n1)/c1c[nH]c2ccccc12	SIAE primary 19 (no result: HTRA1 inhibitor) | SIAE confirm 24
